Laboratory results as given in the RNAGym collection of RNA variant scans (doi:10.1126/science.aae0568).
Fewer inactive variants are shown than the library holds.

B1: tRNA (parent)
chain: GUUCCGUUGGCGUAAUGGUAACGCGUCUCCCUCCUAAGGAGAAGACUGCGGGUUCGAGUCCCGUACGGAACG

Variants of: B1
Assay: yeast fitness relative to wild type (ratio to wild type); higher = fitter; tRNA-Arg(CCU), competitive growth, 37 C, YPD
Summary of the method: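 A pool of Saccharomyces cerevisiae strains, each with a tRNA-Arg(CCU) gene variant at the native genomic locus, was competed in YPD at 37°C for 24 hours across six parallel replicates. The variants had been chemically synthesised at a 3% per-site mutation rate over 69 sites, and gene amplicons before and after competition were read by 100-nucleotide paired-end sequencing. Darwinian fitness relative to wild type rested on changes in genotype frequencies. Genotypes required ≥ 100 starting reads, and estimates < 0.5 were set to 0.5.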
With A20U C29U C49G C55A C66U the yeast fitness was ≤ 0.5.
For A20C C24G C27A G44A U59G A65C, the yeast fitness was ≤ 0.5.
A20G G48C showed a yeast fitness of 1.
A20G C24U G25A U35A C60U A70G gave a yeast fitness of 0.655.
A20U C31A G52A C66U showed a yeast fitness of 0.527.
For A20G A57C C62G C66G, the yeast fitness was ≤ 0.5.
With A20U G44U A57U G58A C66G the yeast fitness was 0.518.
For A20C C30G C33G, the yeast fitness was ≤ 0.5.
For A20C A70G, the yeast fitness was 0.925.
For A21C C24U U26A G38C C46G C62U A65C, the yeast fitness was ≤ 0.5.
In the case of A20G C29A C49U G63A, the yeast fitness is reported as ≤ 0.5.
For A20G G50C G63C G67C, the yeast fitness was ≤ 0.5.
In the case of A20G C33A A36C U47A, the yeast fitness is reported as ≤ 0.5.
With A20C A45U C55U the yeast fitness was ≤ 0.5.
Work on A20C C24U G68C yielded a yeast fitness of 0.542.
In the case of A20G G23A A65G, the yeast fitness is reported as 0.574.
Variant A20U G44C A45G has a yeast fitness of 0.596.
Variant A20G U28G C31U has a yeast fitness of 0.588.
With A20G C29A A40U C62G the yeast fitness was ≤ 0.5.
For A21C U26A C27G, the yeast fitness was 0.581.
In the case of A20C C31A, the yeast fitness is reported as 0.79.
With A21C G25C U26G U59A G63C G68U the yeast fitness was ≤ 0.5.
For A20U A21C C27A A45G, the yeast fitness was ≤ 0.5.
For A20G C27A C31A, the yeast fitness was ≤ 0.5.
Work on A20G A57C yielded a yeast fitness of 0.642.
A20U U47C showed a yeast fitness of 0.935.
Variant A20U C29G A43U has a yeast fitness of 0.612.
Variant A20U U54C has a yeast fitness of 0.758.
With A20C C27A G52A the yeast fitness was ≤ 0.5.
Work on A20U C30A yielded a yeast fitness of 0.795.
A20C C49U U59C showed a yeast fitness of 0.588.
For A20G C34U, the yeast fitness was 0.777.
With A20G C34G the yeast fitness was 0.68.
With A20U U35C the yeast fitness was 0.949.
With A20C A57C C60A the yeast fitness was ≤ 0.5.
A21C C30G showed a yeast fitness of 0.6.
In the case of A21C C22G G38C C49U A57C, the yeast fitness is reported as ≤ 0.5.
With A20U A36U the yeast fitness was 0.639.
For A20C G41A G58U, the yeast fitness was 0.706.
A20C A43C A69U A70C showed a yeast fitness of 0.725.
With A20G G44A the yeast fitness was 0.962.
A21C G25C U26G G50U G56A U59A A70C gave a yeast fitness of 0.541.
A20G C49U C61G gave a yeast fitness of 0.617.
With A20U C29A C30A U53G C62G the yeast fitness was ≤ 0.5.
With A20C C29U C49G A70U the yeast fitness was ≤ 0.5.
Variant U19G C34A has a yeast fitness of 0.87.
With A20G A37C A40G C49U the yeast fitness was ≤ 0.5.
A20G A40C showed a yeast fitness of 0.803.
Variant A20G A40U has a yeast fitness of 0.92.
In the case of A20U G23A C31U G39A, the yeast fitness is reported as ≤ 0.5.
For A20G C29G G50A A70U, the yeast fitness was ≤ 0.5.
Work on A21C C22U G38C A40C C62A yielded a yeast fitness of 0.559.
In the case of A20C C34A A37G C46A, the yeast fitness is reported as 0.541.
A20C G39C showed a yeast fitness of 0.723.
In the case of A21C C30A A42C G48C C49U U54C, the yeast fitness is reported as 0.598.
For A20C G67U, the yeast fitness was 0.754.
With A20U U26C C62G the yeast fitness was ≤ 0.5.
With A21C C62U C66A the yeast fitness was ≤ 0.5.
In the case of A20C A43C C49A U54A G58A C60A, the yeast fitness is reported as ≤ 0.5.
With A20G C31U A57C U64A G68A the yeast fitness was ≤ 0.5.
For A20U C22A C61A C62G G68A, the yeast fitness was ≤ 0.5.
For A20C C24A C27A A36C, the yeast fitness was ≤ 0.5.
Work on A20U C62U A65C yielded a yeast fitness of 0.682.
For A20G G23A G38A, the yeast fitness was ≤ 0.5.
With A20C A21G A57G the yeast fitness was 0.744.
With A20C C24G C27U C31G U54C A65C the yeast fitness was ≤ 0.5.
For A20C C30A C33U C34U C49A C62G, the yeast fitness was ≤ 0.5.
For A20U U32A A65C, the yeast fitness was ≤ 0.5.
Variant U19G U47C U64G has a yeast fitness of 0.536.
For U19G G41A G48C C49U A57C A70U, the yeast fitness was ≤ 0.5.
In the case of A21C G38A G58C, the yeast fitness is reported as 0.503.
For A20G C29G C49U G68A, the yeast fitness was ≤ 0.5.
For A20U G51A C61G, the yeast fitness was ≤ 0.5.
With A20G C24A C49U C66U A70C the yeast fitness was ≤ 0.5.
With A20G G50A the yeast fitness was 0.905.
For A20U C30U C31G A43G G44A U47A C49G, the yeast fitness was 0.595.
For A20G C60U C62U, the yeast fitness was ≤ 0.5.
For A20U A36G A43U, the yeast fitness was 0.601.
With A21C C22G G38C A57C the yeast fitness was 0.524.
For A20U A37C G38C, the yeast fitness was ≤ 0.5.
For A20U A36G G38A A40U A42G, the yeast fitness was ≤ 0.5.
In the case of A20C C31A G48A U59C, the yeast fitness is reported as ≤ 0.5.
In the case of A20G A21U A70U, the yeast fitness is reported as ≤ 0.5.
A21C A36U gave a yeast fitness of 0.54.
